# Data from ChEMBL document CHEMBL2021872, “Synthesis and biological evaluation of new potent and selective HCV NS5A inhibitors” (Bioorg Med Chem Lett, 2012).
# What was measured:
# Hepatitis C virus [1] = test: Antiviral activity against HCV1b infected in human HuH7 cells assessed as inhibition of viral replication by RT-PCR analysis; assay type: functional, organism-based, Hepacivirus hominis; details: genotype 1b, Huh-7
# In short: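 Huh7 cells carrying a subgenomic genotype 1b HCV replicon were treated with compound, and HCV RNA replication was measured. HCV RNA and ribosomal RNA were extracted and amplified together, and cytotoxicity in Huh7 was read at the same time. EC50 and EC90 came from dose–response curves of at least four concentrations, each run in triplicate, and are reported as means.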
# PBMC = test: Cytotoxicity against human PBMC after 3 days; assay type: cell-based; details: 72 h
# In short: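 CC50 was measured in human peripheral blood mononuclear (PBM) cells, the human T-cell-derived CEM line, and African green monkey kidney epithelial Vero cells. Dose–response was fitted from at least four concentrations, each run in triplicate and reported as the mean.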
# CCRF-CEM = test: Cytotoxicity against human CEM cells after 3 days; assay type: cell-based; details: 72 h
# Vero = test: Cytotoxicity against african green monkey Vero cells after 3 days; assay type: cell-based; details: chlorocebus sabaeus, 72 h
# [2] = Therapeutic index, ratio of CC50 for human PBMC to EC50 for HCV1b
# In short: (§1)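 The index is CC50/EC50. EC50 came from Huh7 cells carrying a subgenomic genotype 1b HCV replicon, with HCV RNA quantified by extraction and amplification alongside rRNA. CC50 was measured in PBM, CEM or Vero cells. Each dose–response used at least four concentrations in triplicate, and means were reported.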
# [3] = Therapeutic index, ratio of CC50 for human CEM cells to EC50 for HCV1b; assay type: cell-based, CCRF-CEM; in short: as §1
# [4] = Therapeutic index, ratio of CC50 for african green monkey Vero cells to EC50 for HCV1b; assay type: cell-based; in short: as §1
# Hepatitis C virus [5] = test: Antiviral activity against HCV1b infected in human assessed as reduction of viral RNA level at 10 mg after 24 hrs; assay type: functional, Hepacivirus hominis, genotype 1b
SMILES,EC50 (Hepatitis C virus [1]) [nM],EC90 (Hepatitis C virus [1]) [nM],CC50 (PBMC) [µM],CC50 (CCRF-CEM) [µM],CC50 (Vero) [µM],selectivity ratio [2],selectivity ratio [3],selectivity ratio [4],Activity (Hepatitis C virus [5]) [log10IU/ml]
COC(=O)N[C@H](C(=O)N1CCC[C@H]1c1ncc(-c2ccc(NS(=O)(=O)c3ccc(-c4cnc([C@@H]5CCCN5C(=O)[C@@H](NC(=O)OC)C(C)C)[nH]4)cc3)cc2)[nH]1)C(C)C,100,> 100,15,13,> 100,,,,
COC(=O)N[C@H](C(=O)N1CCC[C@H]1c1ncc(-c2ccc(-c3ccc(-c4ccc(-c5cnc([C@@H]6CCCN6C(=O)[C@@H](NC(=O)OC)C(C)C)[nH]5)cc4)cc3)cc2)[nH]1)C(C)C,0.026,0.09,> 100,> 100,> 100,> 4e+06,> 4e+06,> 4e+06,
COC(=O)N[C@H](C(=O)N1CCC[C@H]1c1ncc(-c2ccc(Oc3ccc(-c4cnc([C@@H]5CCCN5C(=O)[C@@H](NC(=O)OC)C(C)C)[nH]4)cc3)cc2)[nH]1)C(C)C,30,90,16,16,19,,,,
COC(=O)N[C@H](C(=O)N1CCC[C@H]1c1ncc(-c2ccc(-c3ccc(-c4cnc([C@@H]5CCCN5C(=O)[C@@H](NC(=O)OC)C(C)C)[nH]4)cc3)cc2)[nH]1)C(C)C,0.0066,0.023,19,,,,,,> 3
COC(=O)N[C@H](C(=O)N1CCC[C@H]1c1ncc(-c2ccc(-c3cnc([C@@H]4CCCN4C(=O)[C@@H](NC(=O)OC)C(C)C)[nH]3)cc2)[nH]1)C(C)C,> 1,,> 100,> 100,> 100,,,,
COC(=O)N[C@H](C(=O)N1CCC[C@H]1c1ncc(-c2ccc(-c3ccc(-c4ccc(-c5ccc(-c6cnc([C@@H]7CCCN7C(=O)[C@@H](NC(=O)OC)C(C)C)[nH]6)cc5)cc4)cc3)cc2)[nH]1)C(C)C,0.24,1,> 100,> 100,> 100,,,,
COC(=O)N[C@H](C(=O)N1CCC[C@H]1c1ncc(-c2ccc(-c3cn(-c4ccc(-c5cnc([C@@H]6CCCN6C(=O)[C@@H](NC(=O)OC)C(C)C)[nH]5)cc4)nn3)cc2)[nH]1)C(C)C,0.2,0.9,18,5,35,,,,
COC(=O)N[C@H](C(=O)N1CCC[C@H]1c1ncc(-c2ccc(-c3ccc(-c4ccc(-c5cnc([C@@H]6CCCN6C(=O)[C@@H](NC(=O)OC)C(C)C)[nH]5)cc4)s3)cc2)[nH]1)C(C)C,0.1,0.3,26,12,> 100,,,,
COC(=O)N[C@H](C(=O)N1CCC[C@H]1c1ncc(-c2ccc(-c3ccc(-c4cnc([C@@H]5CCCN5C(=O)[C@@H](NC(=O)OC)C(C)C)[nH]4)s3)cc2)[nH]1)C(C)C,90.6,> 100,93,48,99,,,,
COC(=O)N[C@H](C(=O)N1CCC[C@H]1c1ncc(-c2ccc(-c3cccc(-c4ccc(-c5cnc([C@@H]6CCCN6C(=O)[C@@H](NC(=O)OC)C(C)C)[nH]5)cc4)c3)cc2)[nH]1)C(C)C,0.8,2.9,18,3,> 100,,,,
COC(=O)N[C@H](C(=O)N1CCC[C@H]1c1ncc(-c2ccc(-c3ccc(-c4ccc(-c5cnc([C@@H]6CCCN6C(=O)[C@@H](NC(=O)OC)C(C)C)[nH]5)cc4)nc3)cc2)[nH]1)C(C)C,0.026,0.068,3.9,2.3,6.5,,,,
COC(=O)N[C@H](C(=O)N1CCC[C@H]1c1ncc(-c2ccc(-c3ccc(-c4ccc(-c5cnc([C@@H]6CCCN6C(=O)[C@@H](NC(=O)OC)C(C)C)[nH]5)cn4)cc3)cc2)[nH]1)C(C)C,0.2,0.7,5.5,31,29,,,,
